Experimental data gathered from unrelated publications.
Converted amounts (≈) assume the structure as drawn.
Organism: Mycobacterium tuberculosis
Effect on: microbial growth

Structure (SMILES) | assay | system | setting | endpoint | value
Cc1cc2nc(C(=O)N(C)C)cc(-c3ccccc3Cl)c2c(C)c1-c1ccncc1 | – | H37RV | – | MIC90 | 20 µM (≈ 8.32 µg/mL)
CCOC(=O)c1c(NC(=O)c2c(F)c(F)c(F)c(F)c2F)sc2c1CCN(C(=O)OC(C)(C)C)C2 | resazurin | H37RV | – | MIC | < 100 µM
Nc1nc(-c2ccc(-c3ccccc3)cc2)nc2c1ncn2[C@@H]1O[C@H](COS(=O)(=O)NC(=O)c2ccccc2O)[C@@H](O)[C@H]1O | – | H37RV | pH 6.6 | MIC99 | 25 to 50 µM
CCOC(=O)c1c(NC(=O)c2c(F)c(F)c(F)c(F)c2F)sc2c1CCN(CC)C2 | resazurin | H37RV | – | IC50 | 650 nM
Nc1nc(-c2cccc(-c3ccccc3)c2)nc2c1ncn2[C@@H]1O[C@H](COS(=O)(=O)NC(=O)c2ccccc2O)[C@@H](O)[C@H]1O | – | H37RV | pH 6.6 | MIC99 | 25 to 50 µM
Cc1cccc(C)c1-c1ccnc2cc(C)c(-c3ccc(CN4CCOCC4)cc3)c(C)c12 | – | H37RV | – | MIC90 | 5 µM (≈ 2.18 µg/mL)
CO[C@H]1/C=C/O[C@@]2(C)Oc3c(C)c(O)c4c(O)c(c(/C=N/N5CCN(C)CC5)c(O)c4c3C2=O)NC(=O)/C(C)=C\C=C\[C@H](C)[C@H](O)[C@@H](C)[C@@H](O)[C@@H](C)[C@H](OC(C)=O)[C@@H]1C | resazurin | ATCC27294 H37RV | 7 days | MIC | 0.06 µg/mL
[H]/N=C(/N)N[C@H]1[C@H](O)[C@@H](O)[C@H](O[C@@H]2O[C@@H](C)[C@](O)(C=O)[C@H]2O[C@@H]2O[C@@H](CO)[C@H](O)[C@@H](O)[C@@H]2NC)[C@@H](N/C(N)=N\[H])[C@@H]1O | disc diffusion | ATCC25177 | 5 µg/disc, 12 days | inhibition zone | 30 mm
CCCCOC(=O)Nc1cc2nc(C3CCCCC3)[nH]c2cc1N1CCCC1 | resazurin | H37RV | – | MIC99 | 0.39 µg/mL
Nc1sc2c(c1C(=O)O)CCN(C(=O)OCc1ccccc1)C2 | resazurin | H37RV | – | MIC | > 300 µM
O=C(Nc1cc2nc(C3CCCCC3)[nH]c2cc1N1CCCC1)OCc1ccccc1 | resazurin | H37RV | – | MIC99 | 1.56 µg/mL
COc1cccc2c1C(=O)c1c(O)c3c(c(O)c1C2=O)C[C@@](O)(C(C)=O)C[C@@H]3O[C@H]1C[C@H](N)[C@H](O)[C@H](C)O1 | resazurin | H37RV | – | MIC | 1.25 µM
Cc1cc2nc(C(=O)O)cc(-c3ccccc3Cl)c2c(C)c1-c1ccncc1 | – | H37RV | – | MIC90 | 80 µM (≈ 31.1 µg/mL)
Nc1sc2c(c1C(=O)NC13CC4CC(CC(C4)C1)C3)CCCC2 | resazurin | H37RV | – | MIC | > 300 µM
CC(=O)[C@]1(O)Cc2c(O)c3c(c(O)c2[C@@H](O[C@H]2C[C@H](N)[C@H](O)[C@H](C)O2)C1)C(=O)c1ccccc1C3=O | resazurin | H37RV | – | MIC | 80 µM
